This note sets out measurements from ChEMBL document CHEMBL1129293 (J Med Chem, 1996).

Molecules are shown by their SMILES.

What is called EC50 is the concentration needed to bring the measured effect to its halfway point.

Assay [1] addresses D(1A) dopamine receptor (Rattus norvegicus) (UniProt P18901). Description: Affinity towards Dopamine receptor D1 was evaluated in rat striatal membrane using [3H]SCH-23,390 as radioligand. Format: cell membranes. Particulars: Striatum. The method in brief: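 Male Sprague-Dawley rats, 200–400 g; striatum dissected from coronal slices, used fresh or held at -70 °C. Membranes homogenized and twice centrifuged at 27000g in ice-cold 50 mM HEPES, 4.0 mM MgCl2, pH 7.4, final ca. 2.0 mg wet weight/mL. Incubation with [3H]SCH23390 at 37 °C for 15 min; bound radioactivity by liquid scintillation; protein by Lowry.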

For a further assay, the species on record is Rattus norvegicus. Description: Evaluated for the maximum stimulation of adenylate cyclase in rat striatal tissue with respect to the maximum stimulation caused by dopamine. Format: functional, Striatum.
Assay [2] addresses D(2) dopamine receptor (Rattus norvegicus) (UniProt P61169). In words: Affinity towards Dopamine receptor D2 was evaluated in rat striatal membrane using [3H]spiperone as radioligand. Format: cell membranes. Particulars: Striatum.
The next assay concerns the target D(1A) dopamine receptor (Rattus norvegicus, UniProt P18901). Description: Effective concentration was determined for the adenylate cyclase activity in rat striatal tissue as a measure of Dopamine receptor D1 functional activity. In kind it is tissue-based, Striatum.

D(2) dopamine receptor (Rattus norvegicus), sequence (P61169 whole entry): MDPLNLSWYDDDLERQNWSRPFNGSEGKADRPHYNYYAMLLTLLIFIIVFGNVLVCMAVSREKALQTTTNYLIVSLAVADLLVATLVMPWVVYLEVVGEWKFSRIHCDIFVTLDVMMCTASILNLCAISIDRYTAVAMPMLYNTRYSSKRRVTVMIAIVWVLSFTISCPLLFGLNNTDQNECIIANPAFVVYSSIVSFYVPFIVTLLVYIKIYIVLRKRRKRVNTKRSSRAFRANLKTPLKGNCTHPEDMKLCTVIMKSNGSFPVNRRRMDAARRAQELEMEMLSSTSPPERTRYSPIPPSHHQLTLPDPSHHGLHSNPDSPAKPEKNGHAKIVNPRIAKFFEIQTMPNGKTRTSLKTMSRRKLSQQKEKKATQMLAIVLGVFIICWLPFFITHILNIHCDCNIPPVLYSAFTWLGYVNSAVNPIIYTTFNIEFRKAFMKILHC
D(1A) dopamine receptor, sequence (P18901 whole entry): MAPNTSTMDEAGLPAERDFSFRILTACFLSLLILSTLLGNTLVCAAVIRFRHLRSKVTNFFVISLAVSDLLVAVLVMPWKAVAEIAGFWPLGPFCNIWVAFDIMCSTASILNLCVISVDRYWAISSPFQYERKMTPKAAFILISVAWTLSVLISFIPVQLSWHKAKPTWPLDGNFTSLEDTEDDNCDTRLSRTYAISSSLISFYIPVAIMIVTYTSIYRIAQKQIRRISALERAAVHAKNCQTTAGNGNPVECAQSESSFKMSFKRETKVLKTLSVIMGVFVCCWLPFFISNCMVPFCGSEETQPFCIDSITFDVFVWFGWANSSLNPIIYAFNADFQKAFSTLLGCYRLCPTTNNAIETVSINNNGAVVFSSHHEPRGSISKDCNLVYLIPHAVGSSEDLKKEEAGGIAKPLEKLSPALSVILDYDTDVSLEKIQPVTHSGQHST
D(1A) dopamine receptor (Rattus norvegicus), sequence (P18901 whole entry): as above

Regarding `NCCc1ccc(O)c(O)c1` [DOPAMINE], the K0.5 in assay [1] amounted to 267 nM. Further, in the assay filed under Rattus norvegicus, the Stimulation is recorded as 100%.
Turning to `NC[C@@H]1O[C@H](c2ccccc2)Cc2c1ccc(O)c2O`, the K0.5 in assay [1] was determined as 0.9 nM; in assay [2] it was 41 nM. The compound also yielded a Stimulation in the assay listed under Rattus norvegicus of 96%.
Regarding `C=CCN1Cc2ccccc2[C@@H]2c3cc(O)c(O)cc3CC[C@H]21`, the K0.5 is 328 nM in assay [1] and 182 nM in assay [2]. The compound also showed an EC50 on D(1A) dopamine receptor of over 10 µM. The same compound came in with a Stimulation in the assay listed under Rattus norvegicus of 32%.
On to `Oc1ccc2c(c1O)CCC(NCc1ccccc1)C2` (configuration not stated), for which the K0.5 in assay [1] and in assay [2] was over 1000 nM in each case. Further, the EC50 at D(1A) dopamine receptor was over 1 µM. The same compound gave a Stimulation in the assay listed under Rattus norvegicus of 38%.
With `Oc1cc2c(cc1O)[C@@H]1c3ccccc3CN[C@@H]1CC2` (relative stereo), the K0.5 in assay [1] and in assay [2] was over 1000 nM in each case. In the assay filed under Rattus norvegicus, this compound had a Stimulation of 17%.
Turning to `NC[C@@H]1O[C@H](C23CC4CC(CC(C4)C2)C3)Cc2c1ccc(O)c2O`, in the assay listed under Rattus norvegicus, the Stimulation is 92%.
For the compound `CN1Cc2ccccc2[C@@H]2c3ccc(O)c(O)c3CC[C@H]21`, the K0.5 was 477 nM in assay [1] and 61 nM in assay [2]. This compound registered a concentration giving a half-maximal response (EC50) on D(1A) dopamine receptor of over 10 µM. In the assay filed under Rattus norvegicus, this compound displayed a Stimulation of 22%.
For `Oc1cc2c(cc1O)CC(NCc1ccccc1)CC2` (configuration not stated), the K0.5 in assay [1] was over 1000 nM; in assay [2] it was 335 nM. This compound returned an EC50 at D(1A) dopamine receptor of over 10 µM. Further, the Stimulation in the assay filed under Rattus norvegicus amounted to 25%.
As for `CCCN1CCC[C@@H]2Cc3n[nH]cc3C[C@H]21`, the K0.5 is over 10000 nM in assay [1] and 49 nM in assay [2].
With `C=CCN1CCc2c(cc(O)c(O)c2Cl)[C@@H](c2ccccc2)C1`, the values for the K0.5 in assay [1] and in assay [2] were 4 nM and 73 nM, respectively. The compound also returned a Stimulation in the assay filed under Rattus norvegicus of 94%.
`CN1CCc2cc(Cl)c(O)cc2[C@@H](c2ccccc2)C1`: the K0.5 in assay [2] was determined as 600 nM.
For `Oc1cc2c(cc1O)[C@H]1c3ccccc3CN[C@@H]1CC2` [DIHYDREXIDINE], the K0.5 in assay [1] came to 2.3 nM; in assay [2] it was 43.8 nM. The compound also showed a Stimulation in the assay filed under Rattus norvegicus of 120%.
Regarding `CCCN1Cc2ccccc2[C@@H]2c3cc(O)c(O)cc3CC[C@H]21`, the results for the K0.5 in assay [1] and in assay [2] were 326 nM and 27 nM, respectively. The half-maximal effective concentration (EC50) on D(1A) dopamine receptor is over 10 µM. In the assay filed under Rattus norvegicus, this compound registered a Stimulation of 36%.
As to `Oc1ccc([C@@H]2CNCc3sccc32)cc1O`, the K0.5 in assay [1] came out at 61 nM; in assay [2] it was 142 nM. The EC50 at D(1A) dopamine receptor came to 0.7 µM. Further, the Stimulation in the assay listed under Rattus norvegicus was 120%.
